Laboratory results published in article PMC7161550 (British Journal of Pharmacology, 2020).
Where two headings read alike, the source gives them in different places.

Experiments:
[1] = target: T1, mouse brain fatty acid amide hydrolase (FAAH) (Mus musculus, UniProt O08914); assay: Ex vivo FAAH activity in mouse brain after oral administration; settings: 0.1 mg·kg^−1 p.o., 1 hr after dosing
T1 sequence (O08914 1-579): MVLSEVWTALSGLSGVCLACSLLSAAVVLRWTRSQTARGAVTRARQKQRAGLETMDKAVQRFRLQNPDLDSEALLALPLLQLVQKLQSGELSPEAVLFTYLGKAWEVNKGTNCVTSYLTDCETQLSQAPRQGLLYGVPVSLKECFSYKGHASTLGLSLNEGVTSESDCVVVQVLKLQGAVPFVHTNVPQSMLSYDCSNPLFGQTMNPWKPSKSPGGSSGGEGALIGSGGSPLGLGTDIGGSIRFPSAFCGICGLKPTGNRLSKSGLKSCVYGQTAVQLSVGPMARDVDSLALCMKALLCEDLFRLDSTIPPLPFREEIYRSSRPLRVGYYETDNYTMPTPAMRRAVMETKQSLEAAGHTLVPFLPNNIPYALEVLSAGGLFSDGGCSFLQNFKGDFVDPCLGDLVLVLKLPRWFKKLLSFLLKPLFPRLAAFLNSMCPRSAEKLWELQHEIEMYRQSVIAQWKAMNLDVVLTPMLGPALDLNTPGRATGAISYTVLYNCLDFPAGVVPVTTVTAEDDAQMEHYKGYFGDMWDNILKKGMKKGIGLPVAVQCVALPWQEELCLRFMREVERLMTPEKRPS
Method in brief: (§1)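 Liver and half-brain were collected into FAAH membrane buffer (3 mM MgCl2, 1 mM EDTA, 50 mM Tris HCl, pH 7.4) and stored at −20°C. Homogenates (15 μg protein brain, 5 μg liver) were pre-incubated 15 min at 37°C. AEA + 3H‑AEA + BSA was added for 10 min (brain) or 7 min (liver), then charcoal. Scintillation counting gave % remaining activity versus controls after blank subtraction.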

[2] = test system: 229 assays for receptors, enzymes, transporters, ion channels, hormones, growth factors and inflammatory mediators; assay type: binding; settings: 10 and 50 μM
[3] = target: T2, mouse liver fatty acid amide hydrolase (FAAH) (Mus musculus, UniProt O08914); assay: Ex vivo FAAH activity in mouse liver after oral administration; settings: 0.1 mg·kg^−1 p.o., 1 hr after dosing
T2 sequence (O08914 1-579): T1 sequence (O08914 1-579)
Method in brief: as §1

[4] = target: T3, fatty acid amide hydrolase (Rattus norvegicus, UniProt P97612); assay: Gel‐based competitive ABPP in vitro, TAMRA‐FP probe, rat brain fractions; assay type: biochemical; settings: 1 hr
T3 sequence (P97612 1-579): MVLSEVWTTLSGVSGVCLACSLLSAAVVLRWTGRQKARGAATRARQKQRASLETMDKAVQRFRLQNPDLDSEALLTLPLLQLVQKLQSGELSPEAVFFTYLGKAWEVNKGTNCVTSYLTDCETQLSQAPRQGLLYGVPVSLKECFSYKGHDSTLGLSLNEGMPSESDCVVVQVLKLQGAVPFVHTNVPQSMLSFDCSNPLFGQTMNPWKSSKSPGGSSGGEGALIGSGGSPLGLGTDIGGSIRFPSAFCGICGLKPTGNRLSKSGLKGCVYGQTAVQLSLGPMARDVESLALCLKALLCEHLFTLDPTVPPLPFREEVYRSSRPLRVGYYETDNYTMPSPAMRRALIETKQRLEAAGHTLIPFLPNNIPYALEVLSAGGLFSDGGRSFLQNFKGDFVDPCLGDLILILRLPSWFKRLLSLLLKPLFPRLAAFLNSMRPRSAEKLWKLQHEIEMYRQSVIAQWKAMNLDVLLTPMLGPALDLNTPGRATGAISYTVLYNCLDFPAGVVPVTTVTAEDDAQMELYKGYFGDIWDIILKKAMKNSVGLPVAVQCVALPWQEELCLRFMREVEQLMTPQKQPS
Method in brief: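 Rat brain membrane and soluble protein extracts (200 μg) were incubated 1 hr at room temperature with test compound at 1 nM–100 μM, DMSO vehicle or PMSF 3 mM. Active serine hydrolases were then labelled with TAMRA‑FP probe (2 μM final) for 1 hr at room temperature. Bands were visualized by in-gel fluorescence.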

[5] = target: T4, rat brain fatty acid amide hydrolase (Rattus norvegicus, UniProt P97612); assay: FAAH progression curves, kinetic constants k obs and k inact/K I; assay type: biochemical; settings: inhibition of rat brain FAAH, 37°C
T4 sequence (P97612 1-579): T3 sequence (P97612 1-579)

[6] = test system: brain fatty acid amides (AEA, PEA, OEA); assay: Fatty acid amides; assay type: in vivo; settings: mouse brain, 8 hr
Method in brief: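 Frozen brains were thawed at 4°C and weighed. Each sample was extracted with chloroform:MeOH (2:1) plus 0.1 M phosphate buffer, pH 5.6. Deuterated internal standards were spiked in: AEA‑d8, PEA‑d4 and OEA‑d2 for the fatty acid amides, and 2‑AG‑d8 for 2‑AG.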

[7] = target: T5, human recombinant fatty acid amide hydrolase (FAAH) (Homo sapiens, UniProt O00519); assay: FAAH activity in intact COS‐hFAAH cells; assay type: cell-based; settings: for IC50: read-out: IC50 [95% CI]
T5 sequence (O00519 1-579): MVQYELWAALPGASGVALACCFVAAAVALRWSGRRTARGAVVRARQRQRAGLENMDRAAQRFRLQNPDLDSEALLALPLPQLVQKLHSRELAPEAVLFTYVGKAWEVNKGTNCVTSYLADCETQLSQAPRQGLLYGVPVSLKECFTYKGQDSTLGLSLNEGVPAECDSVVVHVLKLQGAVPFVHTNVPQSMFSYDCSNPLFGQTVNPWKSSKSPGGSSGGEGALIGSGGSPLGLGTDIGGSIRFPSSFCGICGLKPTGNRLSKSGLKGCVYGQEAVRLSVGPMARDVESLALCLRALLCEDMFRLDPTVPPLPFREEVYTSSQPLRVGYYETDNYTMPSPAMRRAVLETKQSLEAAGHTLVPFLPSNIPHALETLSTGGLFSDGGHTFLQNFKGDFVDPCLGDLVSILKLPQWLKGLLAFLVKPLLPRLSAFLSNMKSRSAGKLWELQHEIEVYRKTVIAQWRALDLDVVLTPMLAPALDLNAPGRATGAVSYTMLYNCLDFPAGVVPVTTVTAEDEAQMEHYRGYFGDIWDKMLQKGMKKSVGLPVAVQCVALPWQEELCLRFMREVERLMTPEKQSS

COS‐hFAAH cells = assay: Quantification of compounds in COS‐hFAAH supernatant, cell lysates and medium; assay type: in vitro ADME; settings: 1, 3 and 24 hr
[8] = Protein binding to cell homogenates; assay type: in vitro ADME; settings: 500 μg·ml^−1 of protein
[9] = target: T6, rat brain fatty acid amide hydrolase (FAAH) (Rattus norvegicus, UniProt P97612); assay type: biochemical; settings: read-out: IC50 [95% CI]
T6 sequence (P97612 1-579): T3 sequence (P97612 1-579)
Method in brief: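 Rat brain membranes from Wistar rats, 10 μg protein, in 1 mM EDTA, 10 mM Tris, pH 7.6. Test compound at 1 nM–10 μM, pre-incubated with enzyme 5–60 min, or reaction started with enzyme when not pre-incubated. Substrate 2 μM AEA + 5 nM 3H‑AEA + 0.1% fatty acid-free BSA, 30 min at room temperature with agitation. Charcoal stop; supernatant 3H‑ethanolamine counted. Blank and vehicle controls; IC50 from normalized variable-slope sigmoidal fit.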

[10] = assay type: in vivo; settings: rat, after BIA 10‐2474 10 mg·kg^−1 p.o.

Question: What does the source list for `O=C(Nc1cnccc1Cl)N1CCN(Cc2ccc3c(c2)OC(F)(F)O3)CC1` [JNJ‐42165279]?
Answer: inhibition of brain FAAH [1]: 19.2%; off‐target activity at the sites studied [2]: some weak activity at just seven sites; inhibition of liver FAAH [3]: 25.5%; concentration that completely inhibited the band corresponding to the MW of FAAH [4]: 10 µM; k inact/K I [5]: 5,092 M·s^−1; AEA ([6]; 1 mg·kg^−1 p.o.): 89.0 ± 20.6 % of control; OEA ([6]; 1 mg·kg^−1 p.o.): 114.9 ± 13.36 % of control; PEA ([6]; 1 mg·kg^−1 p.o.): 123.4 ± 11.2 % of control; AEA ([6]; 3 mg·kg^−1 p.o.): 83.6 ± 9.1 % of control; OEA ([6]; 3 mg·kg^−1 p.o.): 121.7 ± 10.2 % of control; PEA ([6]; 3 mg·kg^−1 p.o.): 138.3 ± 19.4 % of control; AEA ([6]; 10 mg·kg^−1 p.o.): 86.5 ± 4.8 % of control; OEA ([6]; 10 mg·kg^−1 p.o.): 147.3 ± 13.8 % of control; PEA ([6]; 10 mg·kg^−1 p.o.): 205.6 ± 37.0 % of control; AEA ([6]; 30 mg·kg^−1 p.o.): 95.5 ± 2.5 % of control; OEA ([6]; 30 mg·kg^−1 p.o.): 234.9 ± 46.8 % of control; PEA ([6]; 30 mg·kg^−1 p.o.): 382.2 ± 103.5 % of control; inhibition level above 30 nM ([7]; 1‐ and 3‐hr periods): around 50%; IC50 ([7]; incubation 1 hr): 26.2 nM; IC50 ([7]; incubation 3 hr): 25.1 nM; IC50 ([7]; incubation 24 hr): 41.5 nM; detection in cell lysates (COS‐hFAAH cells): undetectable; stability in cellular media over time (COS‐hFAAH cells): stable; mean % free fraction ± SD [8]: 64.3 ± 4.0%; IC50 ([9]; pre‐incubation 0 min): 472 nM; IC50 ([9]; pre‐incubation 5 min): 365 nM; IC50 ([9]; pre‐incubation 15 min): 272 nM; IC50 ([9]; pre‐incubation 30 min): 221 nM; IC50 ([9]; pre‐incubation 45 min): 161 nM; IC50 ([9]; pre‐incubation 60 min): 94.3 nM

Question: Which “brain levels at all time points measured” value [10] does the source give for `CN(C(=O)n1cnc(-c2cccnc2)c1)[C@H]1CC[C@H](O)CC1` [BIA 10‐2631, N‐((1R,4R)‐4‐hydroxycyclohexyl)‐N‐methyl‐4‐(pyridin‐3‐yl)‐1H‐imidazole‐1‐carboxamide] here?
Answer: below the limit of quantification

Question: For `CN(C(=O)n1cnc(-c2ccc[n+]([O-])c2)c1)[C@H]1CC[C@H](O)CC1` [BIA 10‐2639, 3‐(1‐(((1R,4R)‐4‐hydroxycyclohexyl)(methyl)carbamoyl)‐1H‐imidazol‐4‐yl)pyridine 1‐oxide], which “brain levels at all time points measured” value [10] is on record?
Answer: below the limit of quantification
